The target in data set [1] is T1, Corticotropin-releasing factor receptor 1 (Homo sapiens, UniProt P34998).
T1 sequence (P34998 whole entry): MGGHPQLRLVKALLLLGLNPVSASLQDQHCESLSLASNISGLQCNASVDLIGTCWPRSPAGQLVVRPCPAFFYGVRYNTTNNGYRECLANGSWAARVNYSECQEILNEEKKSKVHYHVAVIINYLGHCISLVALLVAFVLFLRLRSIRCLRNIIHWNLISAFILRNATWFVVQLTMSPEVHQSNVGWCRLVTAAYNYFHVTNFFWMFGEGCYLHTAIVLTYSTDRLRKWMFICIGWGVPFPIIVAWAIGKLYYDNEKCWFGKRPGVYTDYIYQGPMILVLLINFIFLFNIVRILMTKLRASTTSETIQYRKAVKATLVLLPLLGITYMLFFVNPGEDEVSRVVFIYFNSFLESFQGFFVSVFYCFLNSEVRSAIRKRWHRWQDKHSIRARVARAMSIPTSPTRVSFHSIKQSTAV
In words: Displacement of [125I]-Tyr0-sauvagine from human CRF1 receptor expressed in HEK293T cells after 2 hrs by scintillation counting. It is filed as cell-based, HEK-293T. On the technique in general: Displacement assays read how much labelled ligand stays bound in the presence of the test substance.

The target in data set [2] is T2, Corticotropin-releasing factor receptor 2 (Homo sapiens) (UniProt Q13324).
T2 sequence (whole entry): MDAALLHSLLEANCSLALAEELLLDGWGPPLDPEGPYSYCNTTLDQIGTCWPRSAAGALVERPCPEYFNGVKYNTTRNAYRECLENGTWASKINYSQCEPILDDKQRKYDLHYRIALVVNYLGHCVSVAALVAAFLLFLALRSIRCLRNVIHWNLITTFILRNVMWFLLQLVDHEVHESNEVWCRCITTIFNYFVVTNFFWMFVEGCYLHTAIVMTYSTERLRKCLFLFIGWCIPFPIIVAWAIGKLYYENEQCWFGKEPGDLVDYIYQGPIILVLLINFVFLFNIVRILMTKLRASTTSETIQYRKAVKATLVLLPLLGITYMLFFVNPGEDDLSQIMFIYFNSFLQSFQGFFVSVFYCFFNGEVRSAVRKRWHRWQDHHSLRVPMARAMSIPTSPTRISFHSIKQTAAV
In words: Displacement of [125I]-antisauvagine-30 from human CRF2 receptor expressed in HEK293T cells at 1 uM after 2 hrs by scintillation counting. The data set is classed as cell-based. Particulars: HEK-293T. The gist of the method:
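Competition binding at 23 °C on HEK293T cells transfected with human CRF2 receptor. Each ligand tested at 1 μM against the radiotracer [125I]antisauvagine-30. Read-out is mean % displacement of specific radiotracer binding, n = 2.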

Data set [3] is described as follows: Lipophilicity, logP of the compound at pH 7.4. The data set is classed as physicochemical. Particulars: buffer. An outline of the steps: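 Octanol/aqueous buffer shake-flask partition at pH 7.4, done on the 18F-labelled radioligands; mean ± SD of n = 4.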
The test system of a further data set is Brain. The experiment in a line: Drug uptake in cynomolgus monkey brain assessed as whole-brain time-activity curve by MicroPET imaging analysis. The data set is classed as ADME, tissue-based, Macaca fascicularis. Particulars: in vivo.

The structures appear in SMILES notation. A value given as a limit tells only on which side of the number the result lay.

Broadly, the Ki is the dissociation constant of the complex between target and ligand, obtained from inhibition or displacement. `CCCCN(CC)c1cc(C)nc2c1NC(=O)CN2c1ccc(Cl)cc1Br` displayed a Ki in data set [1] of 2.5 nM.

Compound `Cc1cc(N(C)C)c2c(n1)N(c1ccc(C(C)C)cc1Br)CC(=O)N2CCF` returned a Ki in data set [1] of 59 nM.

A word on the inhibition: it is the relative decrease from the control value, in per cent. Regarding `CCCCN(CC)c1cc(C)nc2c1NC(=O)CN2c1ccc(Br)cc1C`, the inhibition in data set [2] worked out at 5.9%. Also, in data set [1], the inhibitory constant (Ki) was 4.4 nM.

Consider `CCCCN(CC)c1cc(C)nc2c1NC(=O)CN2c1ccc(Cl)cc1C`, for which the Ki in data set [1] was found to be 5.4 nM.

On to `CCCCN(CC)c1cc(C)nc2c1NC(=O)CN2c1ccc(OC)cc1C`, for which the inhibition in data set [2] was -2.3%. In data set [1], this compound returned a Ki of 4 nM.

With `CCN(C)c1cc(C)nc2c1N(CCCCF)C(=O)CN2c1ccc(C(C)C)cc1Br`, the Ki in data set [1] is 13.9 nM.

In the case of `CCCCN(CC)c1cc(C)nc2c1NC(=O)CN2c1ccc(Br)cc1CC`, in data set [2], the inhibition was determined as 2.1%. This compound also had a Ki in data set [1] of 2.5 nM.

For the compound `Cc1cc(N(C)C)c2c(n1)N(c1ccc(C(C)C)cc1Br)CC(=O)N2C/C=C/CF`, the inhibition constant Ki in data set [1] came out at 14.2 nM.

`CCCN(CCC)c1cc(C)nc2c1NC(=O)CN2c1ccc(C(C)C)cc1Br` showed an inhibitory constant (Ki) in data set [1] of 3.1 nM.

In the case of `CCCCN(CC)c1cc(C)nc2c1NC(=O)CN2c1ccc(Br)cc1Br`, in data set [2], the inhibition amounted to 9.4%. The same compound gave an inhibition constant Ki in data set [1] of 1.3 nM.

For orientation: logD means lipophilicity at a set pH, counting ionised and neutral species. In data set [3], `CCN(C)c1cc(C)nc2c1N(CCCC[17F])C(=O)CN2c1ccc(C(C)C)cc1Br` gave a log distribution coefficient (logD) of 2.22. Further, the SUV result in the data set with Brain is given as “<= 1”.

As for `CCCCN(CC)c1cc(C)nc2c1NC(=O)CN2c1ccc(C)cc1Cl`, the Ki in data set [1] was determined as 4.4 nM.

`CCCCN(CC)c1cc(C)nc2c1NC(=O)CN2c1ccc(Cl)cc1Cl`: the inhibition in data set [2] was 0.9%. Moreover, in data set [1], the Ki came to 3.4 nM.

Turning to `CC[C@H](C)[C@H](NC(=O)[C@@H](NC(=O)[C@H](CC(=O)O)NC(=O)[C@H](CC(C)C)NC(=O)[C@H](CC(C)C)NC(=O)[C@H](CC(C)C)NC(=O)[C@H](CCCN=C(N)N)NC(=O)[C@H](CC(N)=O)NC(=O)[C@H](CC(N)=O)NC(=O)[C@H](C)NC(=O)[C@H](C)NC(=O)[C@H](CCC(N)=O)NC(=O)[C@H](CCC(N)=O)NC(=O)[C@H](CCCCN)NC(=O)[C@H](CCC(=O)O)NC(=O)[C@H](CCCCN)NC(=O)[C@H](CCC(=O)O)NC(=O)[C@H](CCC(N)=O)NC(=O)[C@H](CCCCN)NC(=O)[C@H](CCC(=O)O)NC(=O)[C@@H](NC(=O)[C@H](CCC(=O)O)NC(=O)[C@@H](NC(=O)[C@H](CCSC)NC(=O)[C@H](CCCCN)NC(=O)[C@H](CCCN=C(N)N)NC(=O)[C@H](CC(C)C)NC(=O)[C@H](CC(C)C)NC(=O)[C@H](CCC(=O)O)NC(=O)[C@H](CC(C)C)NC(=O)[C@H](CO)NC(=O)[C@H](CC(C)C)NC(=O)[C@H](CC(=O)O)NC(=O)[C@@H](NC(=O)[C@H](CO)NC(=O)[C@@H](NC(=O)[C@@H]1CCCN1C(=O)[C@@H]1CCCN1C(=O)CNC(=O)[C@@H]1CCC(=O)N1)[C@@H](C)CC)[C@@H](C)CC)[C@@H](C)CC)[C@@H](C)CC)[C@@H](C)O)C(=O)O`, the inhibition in data set [2] came out at 100%.

As to `CCCCN(CC)c1cc(C)nc2c1NC(=O)CN2c1ccc(C(C)C)cc1Br`, the inhibition in data set [2] was found to be 0.7%. This compound also registered an inhibition constant (Ki) in data set [1] of 2.4 nM.

In turn, `CCCCN(CC)c1cc(C)nc2c1NC(=O)CN2c1ccc(Br)cc1Cl` gave a Ki in data set [1] of 2.7 nM.

For `CCN(C)c1cc(C)nc2c1NC(=O)CN2c1ccc(C(C)C)cc1Br`, in data set [1], the affinity, expressed as Ki, was 16.4 nM.

Consider `CCCCN(CC)c1cc(C)nc2c1N(C)C(=O)CN2c1ccc(Br)cc1Br`, for which the affinity in data set [1], expressed as Ki, was 2.4 nM.

In turn, `Cc1cc(N(C)C)c2c(n1)N(c1ccc(C(C)C)cc1Br)CC(=O)N2` displayed a Ki in data set [1] of 180 nM.

As for `Cc1cc(N(C)C)c2c(n1)N(c1ccc(C(C)C)cc1Br)CC(=O)N2CCCCF`, the inhibition constant (Ki) in data set [1] is 21.6 nM.

`CCN(CC)c1cc(C)nc2c1N(CCF)C(=O)CN2c1ccc(C(C)C)cc1Br` registered a Ki in data set [1] of 7.3 nM.

Consider `CCCCN(CC)c1cc(C)nc2c1NC(=O)CN2c1ccc(I)cc1C`, for which the Ki in data set [1] is 3.4 nM.

Turning to `CCCCN(CC)c1cc(C)nc2c1NC(=O)CN2c1ccc(C(C)(C)C)cc1Br`, the inhibition in data set [2] is -3.8%. In data set [1], the Ki worked out at 4.2 nM.

On to `CCCN(CCC)c1cc(C)nc2c(-c3cnc(N(C)C)cc3C)c(C)nn12`, for which, in data set [2], the inhibition is 23.8%.

On to `CCCCN(CC)c1cc(C)nc2c1NC(=O)CN2c1ccc(C)cc1C`, for which the inhibition in data set [2] is 6.8%. In addition, the Ki in data set [1] was 3.9 nM.

On to `Cc1cc(N(C)C)c2c(n1)N(c1ccc(C(C)C)cc1Br)CC(=O)N2CCCC[17F]`, for which the log distribution coefficient (logD) in data set [3] came out at 2.19.

Regarding `CCCCN(CC)c1cc(C)nc2c1NC(=O)CN2c1ccc(C)cc1Br`, the inhibition in data set [2] is 5.5%. The Ki in data set [1] stood at 4.4 nM.

Values taken from ChEMBL document CHEMBL3627705 (Bioorg Med Chem Lett, 2015).
